Experimental findings from ChEMBL document CHEMBL4699573, “Design, Synthesis, and Pharmacological Evaluation of Analogues Derived from the PLEV Tetrapeptide as Protein-Protein Interaction Modulators of Voltage-Gated Sodium Channel 1.6” (J Med Chem, 2020) are described below.

Active and inactive are the calls of the source. The calls are words filed in the database; no cut-off is given here. Residues, ends and D or L forms follow the SMILES beside them. *: point of attachment. Adamantane1carbonyl = O=C(C12CC3CC(CC(C3)C1)C2)*; Morpholide = C1CN(*)CCO1; Cbz = O=C(OCc1ccccc1)*; NHBn = c1ccc(CN*)cc1; Bz = O=C(c1ccccc1)*; NHCH2CH2OH = OCCN*; X2 = C1O[C@@H]1CO*; OtBu = CC(C)(C)O*; NEt2 = CCN(CC)*; X1 = C#CCO*

For data set [1], the system named is HEK293. Briefly: Modulation of recombinant human FGF141b (1 to 252 residues)-recombinant human Nav1.6 C-terminal tail (1763 to 1976 residues) protein-protein interaction expressed in HEK293 cells assessed as relative luminescence value at 50 uM measured at 2 mins interval for 20 mins by split-luciferase complementation assay relative to control. Format: cell-based. The conditions noted are these: time min 2-20. The method in brief:
(§1)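 Double-stable HEK293 line expressing CLuc-FGF14 and CD4-Nav1.6-C-tail-NLuc, kept on G418 and puromycin. Cells seeded for 24 h, then given compound for 1 h in serum-free, phenol red-free DMEM/F12 with a final 0.5% DMSO: 50 μM for screening, 0.25–100 μM over eight concentrations for dose-response; n = 4. D-luciferin added and read every 2 min for 20 min at 37 °C. Peak luminescence expressed as percent of per-plate DMSO mean (n = 32). IC50 from four-parameter nonlinear fit. At least 3 experiments.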

Data set [2] concerns HEK293. The data set can be described thus: Modulation of recombinant human FGF141b (1 to 252 residues)-recombinant human Nav1.6 C-terminal tail (1763 to 1976 residues) protein-protein interaction expressed in HEK293 cells measured at 2 mins interval for 20 mins by split-luciferase complementation assay relative to control. The format is cell-based. The conditions noted are these: filed as modulator, time min 2-20. A digest of the protocol:
as §1

The subject of data set [3] is HEK293. Briefly: Inhibition of full-length Photinus pyralis luciferase transfected in HEK293 cells at 25 uM incubated for 1 hrs by split-luciferase complementation assay. Format: cell-based. The method in brief:
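HEK293 cells transfected with full-length Photinus pyralis luciferase, then treated 1 h with 25 μM compound (n = 4) or 0.5% DMSO (n = 32). Luminescence read after D-luciferin addition, as in the LCA, normalized to per-plate DMSO controls. One-way ANOVA with Dunnett's test.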

Data set [4] in a line: Modulation of recombinant human FGF141b (1 to 252 residues)-recombinant human Nav1.6 C-terminal tail (1763 to 1976 residues) protein-protein interaction expressed in HEK293 cells measured at 2 mins interval for 20 mins by split-luciferase complementation assay. The format is cell-based. A digest of the protocol: as §1
For data set [5], the system named is HEK293. Briefly: Cytotoxicity against HEK293 cells assessed as reduction in cell viability measured after 18 hrs by celltiter-blue assay. The conditions noted are these: human, hek293, 18 h. For orientation: The colour change of resazurin is a common sign of viable cells or microbes.
Data set [6] concerns the target T1, Sodium channel protein type 8 subunit alpha (Homo sapiens, UniProt Q9UQD0). Briefly: Binding affinity to human recombinant Nav1.6 C-terminal domain expressed in Escherichia coli BL21 assessed as assessed as induction of protein denaturation by measuring change in melting temperature at 10 uM by fluorescent dye based thermal shift assay. The note with it: filed as modulator, dose 50.0 µM.
Target sequence in this assay (Q9UQD0 whole entry, looked up, the tested form may be a part): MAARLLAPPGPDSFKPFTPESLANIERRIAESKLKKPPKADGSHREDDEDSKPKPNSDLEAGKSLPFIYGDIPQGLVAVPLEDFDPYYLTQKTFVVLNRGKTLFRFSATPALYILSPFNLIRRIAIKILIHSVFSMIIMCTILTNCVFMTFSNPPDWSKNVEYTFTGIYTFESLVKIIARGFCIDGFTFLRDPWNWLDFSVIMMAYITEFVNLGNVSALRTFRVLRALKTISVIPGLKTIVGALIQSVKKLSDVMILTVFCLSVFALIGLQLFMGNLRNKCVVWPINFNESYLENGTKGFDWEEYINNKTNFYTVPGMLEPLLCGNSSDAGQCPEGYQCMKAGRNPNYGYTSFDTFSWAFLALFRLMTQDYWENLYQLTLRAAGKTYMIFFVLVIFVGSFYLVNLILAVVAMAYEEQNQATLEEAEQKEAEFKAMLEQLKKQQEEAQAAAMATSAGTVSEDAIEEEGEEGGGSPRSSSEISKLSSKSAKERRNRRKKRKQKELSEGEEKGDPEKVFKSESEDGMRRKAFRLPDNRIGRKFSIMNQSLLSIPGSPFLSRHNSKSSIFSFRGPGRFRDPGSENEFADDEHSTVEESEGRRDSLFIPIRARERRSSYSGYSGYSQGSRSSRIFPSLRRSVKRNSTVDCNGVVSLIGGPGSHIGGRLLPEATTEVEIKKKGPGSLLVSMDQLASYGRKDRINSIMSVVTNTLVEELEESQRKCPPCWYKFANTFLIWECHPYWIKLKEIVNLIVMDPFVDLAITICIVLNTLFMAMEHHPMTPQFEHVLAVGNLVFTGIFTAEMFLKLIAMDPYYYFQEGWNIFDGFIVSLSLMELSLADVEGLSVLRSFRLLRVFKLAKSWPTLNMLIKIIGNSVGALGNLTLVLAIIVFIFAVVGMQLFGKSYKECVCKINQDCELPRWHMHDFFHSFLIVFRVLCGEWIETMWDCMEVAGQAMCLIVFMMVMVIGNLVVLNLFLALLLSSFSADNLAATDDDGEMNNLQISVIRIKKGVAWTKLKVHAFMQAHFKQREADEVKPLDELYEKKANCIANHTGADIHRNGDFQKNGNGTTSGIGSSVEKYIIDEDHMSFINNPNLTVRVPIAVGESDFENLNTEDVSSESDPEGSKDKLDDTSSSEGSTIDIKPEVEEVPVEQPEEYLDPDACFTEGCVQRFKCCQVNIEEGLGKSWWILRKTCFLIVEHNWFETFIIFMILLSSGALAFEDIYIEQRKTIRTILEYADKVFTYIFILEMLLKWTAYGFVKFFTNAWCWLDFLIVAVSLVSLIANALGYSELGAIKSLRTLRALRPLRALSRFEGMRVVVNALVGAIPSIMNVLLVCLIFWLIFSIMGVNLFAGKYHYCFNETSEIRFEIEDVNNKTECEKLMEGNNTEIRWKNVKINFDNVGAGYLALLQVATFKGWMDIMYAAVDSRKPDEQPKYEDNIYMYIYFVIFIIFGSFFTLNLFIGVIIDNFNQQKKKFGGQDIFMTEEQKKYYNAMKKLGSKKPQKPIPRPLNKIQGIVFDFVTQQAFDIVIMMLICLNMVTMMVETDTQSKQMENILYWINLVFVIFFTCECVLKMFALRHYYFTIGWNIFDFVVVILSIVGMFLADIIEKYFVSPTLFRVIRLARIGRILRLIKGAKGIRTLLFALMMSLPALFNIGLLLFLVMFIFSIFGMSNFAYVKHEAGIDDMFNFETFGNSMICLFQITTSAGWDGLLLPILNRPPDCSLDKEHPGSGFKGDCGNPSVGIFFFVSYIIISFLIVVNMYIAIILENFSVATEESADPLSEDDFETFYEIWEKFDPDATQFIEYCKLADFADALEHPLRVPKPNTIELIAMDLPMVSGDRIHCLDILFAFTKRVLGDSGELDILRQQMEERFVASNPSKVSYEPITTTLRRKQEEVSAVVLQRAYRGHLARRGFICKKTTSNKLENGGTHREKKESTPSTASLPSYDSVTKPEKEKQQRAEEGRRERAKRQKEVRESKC

In data set [7] the target is T2, Fibroblast growth factor 14 (Homo sapiens, UniProt Q92915).
T2 sequence (Q92915 whole entry): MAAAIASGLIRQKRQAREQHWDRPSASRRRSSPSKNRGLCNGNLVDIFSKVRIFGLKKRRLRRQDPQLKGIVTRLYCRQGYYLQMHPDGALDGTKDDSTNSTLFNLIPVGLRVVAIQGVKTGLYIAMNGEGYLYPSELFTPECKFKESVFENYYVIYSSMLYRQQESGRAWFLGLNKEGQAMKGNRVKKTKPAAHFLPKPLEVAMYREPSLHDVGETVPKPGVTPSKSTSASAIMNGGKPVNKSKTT
The data set can be described thus: Binding affinity to human recombinant FGF14 expressed in Escherichia coli BL21 assessed as dissociation constant by SPR analysis. The method in brief: (§2)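 Biacore T100 runs with FGF14 (17,896 RU) or Nav1.6 C-tail (6,800 RU) amine-coupled on CM5 at pH 5.5. Compounds at 0.195–200 μM in PBS, 0.005% Tween-20, 2% DMSO; 50 μL/min at 25 °C. 120 s association, 150 s dissociation, DMSO calibration, blank subtraction. Rates from a Langmuir 1:1 fit; KD averages the kinetic and steady-state values. At least duplicate experiments.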

In data set [8] the target is T1, Sodium channel protein type 8 subunit alpha. The data set can be described thus: Binding affinity to human recombinant Nav1.6 C-terminal domain expressed in Escherichia coli BL21 assessed as association rate constant by SPR analysis. The note with it: filed as modulator. The method in brief: as §2
(In general: In SPR one partner is held on a chip, and binding of the other changes the refractive index at the surface.)
Target sequence in this assay (Q9UQD0 whole entry, looked up, the tested form may be a part): as the sequence (Q9UQD0 whole entry, looked up, the tested form may be a part) above

For data set [9] the target is unchanged. The data set can be described thus: Binding affinity to human recombinant Nav1.6 C-terminal domain expressed in Escherichia coli BL21 assessed as dissociation constant by SPR analysis. A digest of the protocol:
as §2
Target sequence in this assay (Q9UQD0 whole entry, the tested form may be a part): as the sequence (Q9UQD0 whole entry, looked up, the tested form may be a part) above

Data set [10] has as its target T3, Fibroblast growth factor 14 (Homo sapiens) (UniProt Q92915).
T3 sequence (whole entry): T2 sequence (Q92915 whole entry)
Briefly: Binding affinity to human recombinant FGF14 expressed in Escherichia coli BL21 assessed as association rate constant by SPR analysis. The note with it: filed as modulator. A digest of the protocol:
as §2

Data set [11] has as its target T1, Sodium channel protein type 8 subunit alpha. Briefly: Binding affinity to human recombinant Nav1.6 C-terminal domain expressed in Escherichia coli BL21 assessed as dissociation rate constant by SPR analysis. The note with it: filed as modulator. A digest of the protocol:
as §2
Target sequence in this assay (Q9UQD0 whole entry, looked up, the tested form may be a part): as the sequence (Q9UQD0 whole entry, looked up, the tested form may be a part) above

The target in data set [12] is T3, Fibroblast growth factor 14 (Homo sapiens). The data set can be described thus: Binding affinity to human recombinant FGF14 expressed in Escherichia coli BL21 assessed as assessed as induction of protein denaturation by measuring change in melting temperature at 50 uM by fluorescent dye based thermal shift assay. The conditions noted are these: filed as modulator.

Usually IC50 stands for the midpoint of a concentration-inhibition curve. By ΔTm is commonly meant the shift of the melting midpoint relative to a reference. The term Kd denotes the free concentration of one partner at which half of the binding sites on the other are occupied at equilibrium, for simple one-to-one binding.

With `COC(=O)[C@@H](NC(=O)[C@H](CCC(=O)OC(C)(C)C)NC(=O)[C@H](CC(C)C)NC(=O)[C@@H]1CCCN1C(C)=O)C(C)C` (Ac-PLE(OtBu)V-OMe), the Activity in [1] amounted to 95%.

Consider `CC(=O)N1CCC[C@H]1C(=O)N[C@@H](CC(C)C)C(=O)N[C@@H](CCC(=O)O)C(=O)N[C@H](C(N)=O)C(C)C` (Ac-PLEV-NH2), for which the Activity in [1] amounted to 79.4%.

Take `CC(C)C[C@H](NC(=O)[C@@H]1CCCN1C(=O)C12CC3CC(CC(C3)C1)C2)C(=O)N[C@@H](CCC(=O)OC(C)(C)C)C(=O)N[C@H](C(N)=O)C(C)C` (Adamantane1carbonyl-PLE(OtBu)V-NH2): the Activity was 68.7% in [1] and “Non-Toxic” in [5]. For the same compound, the Efficacy in [2] was determined as 82.1%. Moreover, in [3], the inhibition entry is “inactive”. The IC50 in data set [4] was determined as 49 µM.

As to `C#CCOC(=O)[C@@H](NC(=O)[C@H](CCC(=O)OC(C)(C)C)NC(=O)[C@H](CC(C)C)NC(=O)[C@@H]1CCCN1C(=O)C12CC3CC(CC(C3)C1)C2)C(C)C` (Adamantane1carbonyl-PLE(OtBu)V-X1), the Activity in data set [1] (filed as modulator) is 5.1%; in [5] it was “Non-Toxic”. Further, the Efficacy in data set [2] came to 96.6%. Besides, the inhibition result in data set [3] was “inactive”. Besides, the ΔTm was -0.15 °C in data set [6] and -1.85 °C in data set [12]. In addition, the Kd in data set [7] was 14.7 µM; in data set [9], above 200 µM. For the same compound, the K in data set [8] is 1.26 10^5/M/s; in [10] it was 2.58 10^4/M/s; in data set [11], 1.45 10^-3/s. Moreover, in data set [4], the IC50 was 13.8 µM.

Take `CC(C)C[C@H](NC(=O)[C@@H]1CCCN1C(=O)C12CC3CC(CC(C3)C1)C2)C(=O)N[C@@H](CCC(=O)OC(C)(C)C)C(=O)N[C@H](C(=O)OC[C@@H]1CO1)C(C)C` (Adamantane1carbonyl-PLE(OtBu)V-X2): the Activity in data set [1] (filed as modulator) is 13.1%; in data set [5], “Non-Toxic”. Moreover, the Efficacy in data set [2] is 91.4%. The inhibition result in data set [3] was “inactive”. For the same compound, the IC50 in data set [4] was found to be 25.1 µM.

Consider `CC(C)C[C@H](NC(=O)[C@@H]1CCCN1C(=O)c1ccccc1)C(=O)N[C@@H](CCC(=O)OC(C)(C)C)C(=O)N[C@H](C(N)=O)C(C)C` (Bz-PLE(OtBu)V-NH2), for which the Activity in data set [1] is 105%.

As for `CC(C)C[C@H](NC(=O)[C@@H]1CCCN1C(=O)OCc1ccccc1)C(=O)N[C@@H](CCC(=O)OC(C)(C)C)C(=O)N[C@H](C(=O)N1CCOCC1)C(C)C` (Cbz-PLE(OtBu)V-Morpholide), the Activity in data set [1] was 72%.

For `CCN(CC)C(=O)[C@@H](NC(=O)[C@H](CCC(=O)OC(C)(C)C)NC(=O)[C@H](CC(C)C)NC(=O)[C@@H]1CCCN1C(=O)OCc1ccccc1)C(C)C` (Cbz-PLE(OtBu)V-NEt2), the Activity in data set [1] came to 92.3%.

With `CC(C)C[C@H](NC(=O)[C@@H]1CCCN1C(=O)OCc1ccccc1)C(=O)N[C@@H](CCC(=O)OC(C)(C)C)C(=O)N[C@H](C(N)=O)C(C)C` (Cbz-PLE(OtBu)V-NH2), the Activity in [1] was found to be 112%.

`CC(C)C[C@H](NC(=O)[C@@H]1CCCN1C(=O)OCc1ccccc1)C(=O)N[C@@H](CCC(=O)OC(C)(C)C)C(=O)N[C@H](C(=O)NCc1ccccc1)C(C)C` (Cbz-PLE(OtBu)V-NHBn): the Activity in data set [1] was 134%; in [5], “Non-Toxic”. For the same compound, in [3], the inhibition entry was “inactive”.

As to `CC(C)C[C@H](NC(=O)[C@@H]1CCCN1C(=O)OCc1ccccc1)C(=O)N[C@@H](CCC(=O)OC(C)(C)C)C(=O)N[C@H](C(=O)NCCO)C(C)C` (Cbz-PLE(OtBu)V-NHCH2CH2OH), the Activity in data set [1] was determined as 118%.

For `CNC(=O)[C@@H](NC(=O)[C@H](CCC(=O)OC(C)(C)C)NC(=O)[C@H](CC(C)C)NC(=O)[C@@H]1CCCN1C(=O)OCc1ccccc1)C(C)C` (Cbz-PLE(OtBu)V-NHMe), the Activity in data set [1] came out at 103%.
